Experiment [1] concerns Candida albicans. The experiment in a line: Antifungal activity against Candida albicans NCIM 300 at >50 ug/ml after 2 to 3 days by serial plate dilution method. Format: functional, organism-based. In outline:
(§1)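 For the fungal lawn, a loopful of each strain was suspended in 3 ml normal saline and spread on agar plates. Excess suspension was decanted and the plates were dried 1 h at 37 °C. Wells were punched and labeled. Plates, including a triplicate control, were held at 37 °C for 2–3 days. Zones of inhibition and MIC were recorded against fluconazole as standard.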

Experiment [2] has as its system Aspergillus niger. Briefly: Antifungal activity against Aspergillus niger NCIM 617 at >50 ug/ml after 2 to 3 days by serial plate dilution method. The format is functional, organism-based. In outline: as §1
In experiment [3] the test system is Pseudomonas aeruginosa. Briefly: Antibacterial activity against Pseudomonas aeruginosa ATCC 27853 after 24 hrs by disc diffusion method. Format: functional. The conditions noted are these: ATCC 27853, 24 h. In outline: (§2)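 Bacterial strains tested on discs at each concentration, placed in triplicate in nutrient agar seeded with fresh bacteria; incubated 37 °C for 24 h. Ciprofloxacin served as reference, with solvent and growth controls. Zones of inhibition and MICs were recorded.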
In general terms: Agar diffusion results depend on both activity and mobility in agar.

Experiment [4] deals with Aspergillus fumigatus. Briefly: Antifungal activity against Aspergillus fumigatus NCIM 902 at 10 ug/ml after 2 to 3 days by serial plate dilution method. Format: functional. The conditions noted are these: read-out: IZ. In outline: as §1
The test system of experiment [5] is Aspergillus flavus. Briefly: Antifungal activity against Aspergillus flavus NCIM 524 after 2 to 3 days by serial plate dilution method. Format: functional. The gist of the method:
as §1

Experiment [6] relates to Aspergillus flavus. Briefly: Antifungal activity against Aspergillus flavus NCIM 524 at 10 ug/ml after 2 to 3 days by serial plate dilution method. Format: functional. The conditions noted are these: read-out: IZ. In outline: as §1
Experiment [7] relates to Pseudomonas aeruginosa. Briefly: Antibacterial activity against Pseudomonas aeruginosa ATCC 27853 at 10 ug/ml after 24 hrs by disc diffusion method. The note with it: ATCC 27853, 24 h, read-out: IZ. Format: functional. In outline: as §2
Experiment [8] relates to Staphylococcus aureus. The experiment in a line: Antibacterial activity against Staphylococcus aureus ATCC 25923 at after 24 hrs by disc diffusion method. The conditions noted are these: ATCC 25923, 24 h. Format: functional. The gist of the method: as §2
In experiment [9] the test system is Staphylococcus aureus. The experiment in a line: Antibacterial activity against Staphylococcus aureus ATCC 25923 at 10 ug/ml after 24 hrs by disc diffusion method. Format: functional. The note with it: ATCC 25923, 24 h, read-out: IZ. The gist of the method:
as §2

The test system of experiment [10] is Escherichia coli. The experiment in a line: Antibacterial activity against Escherichia coli ATCC 25922 after 24 hrs by disc diffusion method. Format: functional. The note with it: ATCC 25922, 24 h. In outline: as §2
For experiment [11], the system named is Escherichia coli. The experiment in a line: Antibacterial activity against Escherichia coli ATCC 25922 at 10 ug/ml after 24 hrs by disc diffusion method. The format is functional. The conditions noted are these: ATCC 25922, 24 h, read-out: IZ. In outline:
as §2

For experiment [12], the system named is Bacillus subtilis. Briefly: Antibacterial activity against Bacillus subtilis ATCC 11774 at 15 ug/ml after 24 hrs by disc diffusion method. The format is functional. The note with it: ATCC 11774, 24 h, read-out: IZ. The gist of the method: as §2
In experiment [13] the test system is Bacillus subtilis. The experiment in a line: Antibacterial activity against Bacillus subtilis ATCC 11774 after 24 hrs by disc diffusion method. Format: functional. The conditions noted are these: ATCC 11774, 24 h. In outline: as §2
The subject of experiment [14] is Aspergillus fumigatus. The experiment in a line: Antifungal activity against Aspergillus fumigatus NCIM 902 after 2 to 3 days by serial plate dilution method. Format: functional. The gist of the method:
as §1

For experiment [15], the system named is Pseudomonas aeruginosa. Briefly: Antibacterial activity against Pseudomonas aeruginosa ATCC 27853 at >50 ug/ml after 24 hrs by disc diffusion method. Format: functional, organism-based. In outline:
as §2

Experiment [16] deals with Staphylococcus aureus. The experiment in a line: Antibacterial activity against Staphylococcus aureus ATCC 25923 at >50 ug/ml after 24 hrs by disc diffusion method. The format is functional, organism-based. The gist of the method: as §2
Experiment [17] has as its system Candida albicans. Briefly: Antifungal activity against Candida albicans NCIM 300 at 10 ug/ml after 2 to 3 days by serial plate dilution method. Format: functional. The note with it: read-out: IZ. In outline:
as §1

Experiment [18] has as its system Aspergillus niger. The experiment in a line: Antifungal activity against Aspergillus niger NCIM 617 after 2 to 3 days by serial plate dilution method. The format is functional. The gist of the method: as §1
Experiment [19] deals with Aspergillus niger. The experiment in a line: Antifungal activity against Aspergillus niger NCIM 617 at 10 ug/ml after 2 to 3 days by serial plate dilution method. The note with it: read-out: IZ. Format: functional. In outline: as §1
For experiment [20], the system named is Escherichia coli. The experiment in a line: Antibacterial activity against Escherichia coli ATCC 25922 at >50 ug/ml after 24 hrs by disc diffusion method. Format: functional, organism-based. In outline:
as §2

Experiment [21] relates to Candida albicans. The experiment in a line: Antifungal activity against Candida albicans NCIM 300 after 2 to 3 days by serial plate dilution method. The format is functional. In outline:
as §1

For orientation: MIC means the lowest concentration that inhibits growth of the organism. Lower therefore signals inhibition by little substance.

Converted amounts (≈) assume the structure as drawn. The source made the active and inactive calls. No cut-off for these calls is given here.

Turning to `CC(=O)c1ccc2c(c1)N(C(=O)CN1C(=O)C=CC1=O)c1ccccc1S2`, the outcome in the experiment on Candida albicans [1] and in the experiment with Aspergillus niger [2] was inactive. For the same molecule, the MIC with Pseudomonas aeruginosa [3] was found to be 15 µg/mL (≈ 39.6 µM); against Aspergillus flavus [5] it was 25 µg/mL (≈ 66.1 µM); against Staphylococcus aureus [8] it was 15 µg/mL (≈ 39.6 µM); in the experiment on Escherichia coli [10] it was 20 µg/mL (≈ 52.9 µM); against Bacillus subtilis [13], 15 µg/mL (≈ 39.6 µM); with Aspergillus fumigatus [14], 30 µg/mL (≈ 79.3 µM). In addition, the zone of inhibition at 10 µg/mL is 16 mm with Aspergillus fumigatus [4]; 18 mm with Aspergillus flavus [6]; 17 mm with Pseudomonas aeruginosa [7]; 16 mm with Staphylococcus aureus [9]; 18 mm in the experiment on Escherichia coli [11]. Besides, the zone of inhibition at 15 µg/mL in the experiment with Bacillus subtilis [12] was found to be 16 mm.
`O=C1c2ccccc2C(=O)N1CC(=O)N1c2ccccc2Sc2ccc(C(F)(F)F)cc21`: the outcome in the experiment on Pseudomonas aeruginosa [15], in the experiment with Staphylococcus aureus [16] and in the experiment with Escherichia coli [20] was inactive. Further, the zone of inhibition at 10 µg/mL in the experiment with Candida albicans [17] was 21 mm; in the experiment on Aspergillus fumigatus [4], 18 mm; in the experiment on Aspergillus flavus [6], 22 mm; in the experiment with Aspergillus niger [19] it was 21 mm. The minimal inhibitory concentration (MIC) was found to be 10 µg/mL (≈ 22 µM) in the experiment on Aspergillus flavus [5]; 10 µg/mL (≈ 22 µM) against Aspergillus niger [18]; 25 µg/mL (≈ 55 µM) in the experiment on Bacillus subtilis [13]; 10 µg/mL (≈ 22 µM) against Candida albicans [21]; 10 µg/mL (≈ 22 µM) in the experiment with Aspergillus fumigatus [14]. Also, the zone of inhibition at 15 µg/mL with Bacillus subtilis [12] amounted to 14 mm.

Values taken from ChEMBL document CHEMBL1154781, “Synthesis and antimicrobial activity of some new N-acyl substituted phenothiazines” (2009).
